Structures are written as SMILES. Activity calls are given as the source filed them. Unless noted, no cut-off for these calls is given here. Where only a bound is given, the exact number is not on record here.

This is an account of results in ChEMBL document CHEMBL1156237, “Antiviral activity of benzimidazole derivatives. II. Antiviral activity of 2-phenylbenzimidazole derivatives” (Bioorg Med Chem, 2010).

For one data set, the system named is Poliovirus 1. As to the kind of experiment: Antiviral activity against Polio virus type1 Sabin strain Chat infected in african green monkey Vero cells after 2 days by plaque reduction assay. Type of data set: functional, organism-based, Human poliovirus 1 strain Sabin. The settings on record: Enterovirus C, 48 h. A general note: Plaques are areas of infected cells; plaque reduction assays count them against a control.

Data set [1] relates to Vesicular stomatitis virus. The data set can be described thus: Antiviral activity against VSV Indiana lab infected in african green monkey Vero cells after 2 days by plaque reduction assay. The data set is classed as functional, organism-based.
A further data set relates to Coxsackievirus B2. As to the kind of experiment: Antiviral activity against Human coxsackievirus B2 Ohio-1 infected in african green monkey Vero cells after 3 days by plaque reduction assay. Type of data set: functional, organism-based, Coxsackievirus B2 (strain Ohio-1). The note with it: Enterovirus B, Vero, 72 h. Put shortly:
(§1)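 Plaque reduction assay. Vero 76 cells at 2 × 10^5/well, grown overnight to confluence in D-MEM with 10% FBS. Infected 2 h with 50–100 PFU/well, unadsorbed virus removed. Overlay of D-MEM with 1% inactivated FBS and 0.75% methylcellulose, with or without serial compound dilutions. Incubated at 37 °C for 3 days (HSV-1 KOS, CVB-2 Ohio-1) or 5 days (RSV A2). Fixed and stained with crystal violet in 50% ethanol; plaques counted; EC50 by linear regression.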

Data set [2] deals with Mammalian orthoreovirus 1. As to the kind of experiment: Antiviral activity against Reovirus 1 3651 infected in BHK21 cells assessed as protection from virus-induced cytopathogenicity after 3 to 4 days by MTT method. The note with it: for Activity: BHK-21. The data set is classed as functional, organism-based. (Protection from cytopathic effect is a common read-out in antiviral testing.)

A further data set deals with Vaccinia virus. As to the kind of experiment: Antiviral activity against Vaccinia virus Elstree-Lister infected in african green monkey Vero cells after 3 days by plaque reduction assay. The data set is classed as functional, organism-based. The settings on record: Orthopoxvirus vaccinia.
The subject of a further data set is Yellow fever virus. As to the kind of experiment: Antiviral activity against Yellow fever virus 17D infected in BHK cells assessed as protection from virus-induced cytopathogenicity after 3 to 4 days by MTT method. Type of data set: functional, organism-based.
The test system of data set [3] is Bovine viral diarrhea virus 1. The data set can be described thus: Antiviral activity against Bovine viral diarrhea virus NADL infected in MDBK cells assessed as protection from virus-induced cytopathogenicity after 3 to 4 days by MTT method. The data set is classed as functional, organism-based, Bovine viral diarrhea virus 1-NADL. The settings on record: Bovine viral diarrhea virus isolates and strains, MDBK. In short, it runs like this:
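Cytopathogenicity protection assay. MDBK cells at 3 × 10^4/well, grown overnight to confluence. Infected with BVDV NADL at m.o.i. 0.01 in MEM-E with 0.5% inactivated FBS, 1 mM Na pyruvate and 1% kanamycin. Serial compound dilutions added after 1 h. After 3–4 days at 37 °C, viability read by MTT; EC50 is the concentration giving 50% protection.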

Data set [4] can be described thus: Cytotoxicity against human MT4 cells after 96 hrs by MTT assay. Type of data set: cell-based. The note with it: MT4 cells. Put shortly:
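Exponentially growing MT-4 cells at 1 × 10^5 cells/mL in RPMI-1640 with 10% FCS, exposed to serial compound dilutions at 37 °C, 5% CO2. Viability by MTT after 96 h; CC50 is the concentration reducing viability of mock-infected cells by 50%.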
In general terms: Tetrazolium dyes change colour on reduction, which living cells bring about.

The subject of data set [5] is Human immunodeficiency virus 1. As to the kind of experiment: Antiviral activity against HIV1 3B infected in human MT4 cells assessed as protection from virus-induced cytopathogenicity after 4 days by MTT method. The data set is classed as functional, organism-based. In short, it runs like this:
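MT-4 cells, 1 × 10^4/well in RPMI with or without serial compound dilutions, infected with HIV-1 IIIB, 100 CCID50 (m.o.i. 0.01). Protection from virus-induced cytopathogenicity read by MTT.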

The subject of data set [6] is Respiratory syncytial virus. The data set can be described thus: Antiviral activity against RSV A2 infected in african green monkey Vero cells after 5 days by plaque reduction assay. The data set is classed as functional, organism-based. Put shortly:
as §1

A short description of data set [7]: Cytotoxicity against MDBK cells after 48 to 96 hrs by MTT assay. Type of data set: cell-based, Bos taurus. The note with it: cattle, MDBK cells. In short, it runs like this: (§2)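 Cell seeding: MDBK at 6 × 10^5 cells/mL in MEM-E with 10% horse serum and 1 mM Na pyruvate; BHK at 1 × 10^6 cells/mL in MEM-E with 10% FBS. Serial compound dilutions, 37 °C, 5% CO2. Viability of mock-infected cells by MTT after 48–96 h; CC50 is the concentration reducing viability by 50%.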

The test system of the next data set is Human alphaherpesvirus 1. The data set can be described thus: Antiviral activity against HSV1 KOS infected in african green monkey Vero cells after 3 days by plaque reduction assay. The data set is classed as functional, organism-based. The note with it: Human alphaherpesvirus 1, KOS, 72 h. Put shortly: as §1
The nature of data set [8]: Cytotoxicity against BHK cells after 48 to 96 hrs by MTT assay. Type of data set: cell-based, Mesocricetus auratus. The settings on record: hamster. Put shortly: as §2
Data set [9] is described as follows: Cytotoxicity against african green monkey Vero cells. Type of data set: cell-based. The settings on record: chlorocebus sabaeus. Put shortly:
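Vero 76 monolayers exposed to serial compound dilutions, run in parallel on the same 24-well plates as the plaque-reduction assays. CC50 is the concentration reducing viability of mock-infected cells by 50%.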

Data set [10] in a line: Selectivity index, ratio of CC50 for MDBK cells to EC50 for Bovine viral diarrhea virus NADL. The settings on record: cattle, read-out: Ratio CC50/EC50. The data set is classed as toxicity, cell-based.
Data set [11] in a line: Selectivity index, ratio of CC50 for human MT4 cells to EC50 for Bovine viral diarrhea virus NADL. Type of data set: toxicity, cell-based. The note with it: read-out: Ratio CC50/EC50.

One may read the EC50 as the concentration at which the effect is half-maximal. A word on the CC50: it is the concentration that lowers cell viability or growth by half. Take `Cn1c(-c2ccc(N)cc2)nc2cc(C(F)(F)F)ccc21`: the EC50 was 20 µM in the data set on Poliovirus 1; 14 µM in the data set on Coxsackievirus B2; > 85 µM with Yellow fever virus; 69 µM in data set [3]; > 100 µM in the data set with Human alphaherpesvirus 1. For the same compound, the outcome (in data set [1]; in [2]; with Vaccinia virus; in data set [5]; in [6]) was inactive. The compound further gave a CC50 at 96 h in [4] of 20 µM. The CC50 in data set [7] was 74 µM; in data set [8] it was 85 µM; in data set [9], > 100 µM.

`CC(=O)Nc1ccc(-c2nc3cc(C(F)(F)F)ccc3n2C23CC4CC(CC(C4)C2)C3)cc1`: the EC50 in the data set with Poliovirus 1 is > 100 µM; in the data set with Coxsackievirus B2, > 100 µM; in the data set on Yellow fever virus, > 100 µM; in data set [3] it was > 82 µM; in the data set on Human alphaherpesvirus 1, > 100 µM. In addition, the outcome (in [1]; in data set [2]; with Vaccinia virus; in data set [5]; in [6]) was inactive. Also, it took 28 µM to reach half-maximal cytotoxicity in data set [4] (CC50 at 96 h). The results for the CC50 in data set [7], in data set [8] and in data set [9] were 82 µM, > 100 µM and > 100 µM, respectively.

In the case of `Oc1ccc(-c2nc3cc(C(F)(F)F)ccc3[nH]2)cc1`, the EC50 in the data set with Poliovirus 1 is 24 µM; in the data set with Coxsackievirus B2, 5 µM; in [2] (Mammalian orthoreovirus 1, 3651, BHK-21), 7 µM; in the data set on Vaccinia virus (72 h), > 100 µM; in the data set with Yellow fever virus, 12 µM; in data set [3] it was > 51 µM. The EC50 in data set [6] (human respiratory syncytial virus, A2, Vero, 120 h) was 20 µM; in the data set on Human alphaherpesvirus 1, 25 µM. For the same compound, the outcome in data set [1] and in data set [5] was inactive. Besides, in [4], the CC50 at 96 h is 17 µM. Besides, the CC50 was 51 µM in data set [7], > 100 µM in data set [8] and > 100 µM in [9].

With `O=C(CN1CCN(c2ccccc2)CC1)Nc1ccc(-c2nc3cc(C(F)(F)F)ccc3n2C23CC4CC(CC(C4)C2)C3)cc1`, the EC50 in the data set on Poliovirus 1 was > 100 µM; in the data set with Coxsackievirus B2, 27 µM; in the data set with Yellow fever virus, > 100 µM; in data set [3], > 100 µM; with Human alphaherpesvirus 1, > 100 µM. Further, the outcome (in data set [1]; in [2]; in the data set with Vaccinia virus; in [5]; in data set [6]) was inactive. For the same compound, the CC50 at 96 h in [4] is > 100 µM. Besides, the CC50 in data set [7], in data set [8] and in [9] was > 100 µM throughout.

On to `CN1CCN(CC(=O)Nc2ccc(-c3nc4cc(C(F)(F)F)ccc4n3C)cc2)CC1`, for which the EC50 in the data set with Poliovirus 1 was 41 µM; with Coxsackievirus B2, 19 µM; in the data set with Yellow fever virus it was 7 µM; in [3], 15 µM; in the data set on Human alphaherpesvirus 1, > 100 µM. For the same compound, the result (in data set [1]; in [2]; in the data set on Vaccinia virus; in data set [5]; in data set [6]) was inactive. For the same compound, the CC50 at 96 h in data set [4] stood at 22 µM. Also, the values for the CC50 in data set [7], in data set [8] and in data set [9] were 44 µM, 16 µM and > 100 µM, respectively.

As to `Cn1c(-c2ccc(NC(=O)CN3CCOCC3)cc2)nc2cc(C(F)(F)F)ccc21`, the EC50 (in the data set on Poliovirus 1; with Coxsackievirus B2; with Yellow fever virus; in data set [3]; in the data set with Human alphaherpesvirus 1) was > 100 µM in each case. Further, the outcome (in data set [1]; in data set [2]; with Vaccinia virus; in data set [5]; in data set [6]) was inactive. Moreover, in [4], the CC50 at 96 h is ≥ 100 µM. Also, the CC50 in [7], in [8] and in data set [9] was > 100 µM each time.

`O=C(CN1CCCC1)Nc1ccc(-c2nc3cc(C(F)(F)F)ccc3[nH]2)cc1`: the EC50 is > 100 µM in the data set with Poliovirus 1; > 100 µM with Coxsackievirus B2; 7 µM in the data set on Yellow fever virus; 3 µM in data set [3]; > 100 µM in the data set with Human alphaherpesvirus 1. For the same compound, the outcome in [1] and in data set [5] was inactive. For the same compound, the selectivity ratio in data set [10] was determined as 5; in [11] it was 6. In addition, it took 18 µM to reach half-maximal cytotoxicity in data set [4] (CC50 at 96 h). Also, the values for the CC50 in [7], in data set [8] and in [9] were 15 µM, 29 µM and > 100 µM, respectively.

Consider `Nc1ccc(-c2nc3cc(C(F)(F)F)ccc3n2C2CCCCC2)cc1`, for which the EC50 (with Poliovirus 1; with Coxsackievirus B2; with Yellow fever virus; in [3]; in the data set on Human alphaherpesvirus 1) was > 100 µM each time. The outcome (in [1]; in [2]; with Vaccinia virus; in [5]; in data set [6]) was inactive. In addition, the CC50 at 96 h in data set [4] amounted to 44 µM. Also, the CC50 in [7], in data set [8] and in data set [9] was > 100 µM each time.

`Cn1c(-c2ccc(NC(=O)CN3CCCCC3)cc2)nc2cc(C(F)(F)F)ccc21`: the EC50 in the data set on Poliovirus 1 was > 100 µM; in the data set on Coxsackievirus B2, 32 µM; in the data set on Yellow fever virus it was > 100 µM; in [3], 6 µM; in the data set on Human alphaherpesvirus 1, > 100 µM. The outcome (in data set [1]; in data set [2]; with Vaccinia virus; in data set [5]; in [6]) was inactive. In addition, half-maximal cytotoxicity in data set [4] (CC50 at 96 h) was put at 9 µM. Also, the CC50 in [7] was 100 µM; in data set [8] it was > 100 µM; in [9], > 100 µM.

As for `CCN(CC)CC(=O)Nc1ccc(-c2nc3cc(C(F)(F)F)ccc3[nH]2)cc1`, the EC50 in the data set with Poliovirus 1 was > 24 µM; with Coxsackievirus B2, > 24 µM; in the data set with Yellow fever virus, 7 µM; in data set [3], 2 µM; in the data set on Human alphaherpesvirus 1, 24 µM. The outcome in data set [1] and in data set [5] was inactive. Also, the selectivity ratio came to 6.5 in data set [10] and 4 in [11]. The CC50 at 96 h in data set [4] turned out to be 8 µM. The CC50 in [7] was 13 µM; in data set [8], 23 µM; in data set [9] it was 24 µM.

Regarding `Cn1c(-c2ccc(NC(=O)CN3CCN(c4ccccc4)CC3)cc2)nc2cc(C(F)(F)F)ccc21`, the EC50 in the data set with Poliovirus 1 was 2 µM; in the data set with Coxsackievirus B2, 3 µM; with Yellow fever virus, > 100 µM; in [3], > 1.4 µM; in the data set on Human alphaherpesvirus 1 it was > 30 µM. Besides, the outcome (in data set [1]; in data set [2]; in the data set with Vaccinia virus; in data set [5]; in data set [6]) was inactive. For the same compound, it took 1.5 µM to reach half-maximal cytotoxicity in data set [4] (CC50 at 96 h). Further, the CC50 in data set [7] is 1.4 µM; in data set [8], 100 µM; in data set [9], 30 µM.
